Columns and labels:
[1] = Cytotoxicity against HEL cells assessed as alteration of cell morphology after 3 days by microscopic method; type: toxicity, cell-based; details: human
Outline: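 HEL cultures were exposed to compound at varying concentrations. Cytotoxicity was recorded as the minimum cytotoxic concentration, the lowest concentration giving a microscopically detectable alteration of cell morphology.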

Human alphaherpesvirus 3 [2] = assay: Antiviral activity against thymidine kinase deficient Varicella-Zoster virus 07-1 infected in HEL cells assessed as inhibition of virus plaque formation; type: functional, cell-based; details: Human alphaherpesvirus 3, 07-1, HEL
Outline: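 Confluent HEL fibroblast monolayers were infected with 20 PFU of TK⁻ VZV strain 07-1 and incubated with varying compound concentrations. Plaques were recorded once plaque formation reached completion in untreated infected controls.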

Human alphaherpesvirus 3 [3] = assay: Antiviral activity against thymidine Kinase expressing Varicella-Zoster virus OKA infected in HEL cells assessed as inhibition of virus plaque formation; type: functional, cell-based; details: Human alphaherpesvirus 3, OKA
Outline: (§1)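 Confluent HEL cell monolayers were infected with 20 PFU of VZV and incubated with varying compound concentrations. Plaques were scored once plaque formation was complete in untreated infected controls.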

Human alphaherpesvirus 1 [4] = assay: Antiviral activity against thymidine kinase-deficient acyclovir-resistant Herpes simplex virus 1 KOS infected in HEL cells assessed as inhibition of virus plaque formation; type: functional, cell-based; details: Human alphaherpesvirus 1, KOS
Human betaherpesvirus 5 [5] = assay: Antiviral activity against Human cytomegalovirus AD169 infected in HEL cells assessed as inhibition of virus plaque formation; type: functional, cell-based; details: Human betaherpesvirus 5, AD169, HEL
Human alphaherpesvirus 2 = assay: Antiviral activity against Herpes simplex virus 2 G infected in HEL cells assessed as inhibition of virus plaque formation; type: functional, cell-based; details: Human alphaherpesvirus 2, strain G
[6] = Cytotoxicity against HEL cells assessed as growth inhibition after 3 days by coulter counter method; type: toxicity, cell-based; details: human; for CC50: hel, 72 h; for CC50 at 72 h: HEL cells
Outline: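 HEL cells were seeded at 5×10^3 cells/well and allowed to grow for 24 h. Medium with varying compound concentrations was then added, and cells were incubated for 3 days at 37 °C before counting with a Coulter counter.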

Human alphaherpesvirus 1 [7] = assay: Antiviral activity against Herpes simplex virus 1 KOS infected in HEL cells assessed as inhibition of virus plaque formation; type: functional, cell-based; details: Human alphaherpesvirus 1, KOS
Human betaherpesvirus 5 [8] = assay: Antiviral activity against Human cytomegalovirus Davis infected in HEL cells assessed as inhibition of virus plaque formation; type: functional, cell-based; details: Human betaherpesvirus 5, Davis
Human alphaherpesvirus 3 [9] = assay: Antiviral activity against thymidine kinase deficient Varicella-Zoster virus YS-R infected in HEL cells assessed as inhibition of virus plaque formation; type: functional, cell-based; details: Human alphaherpesvirus 3, YS-R; outline: as §1

| Structure (SMILES) | MCC at 72 h [1] [µM] | EC50 (Human alphaherpesvirus 3 [2]) [µM] | EC50 (Human alphaherpesvirus 3 [3]) [µM] | EC50 (Human alphaherpesvirus 1 [4]) [µM] | EC50 (Human betaherpesvirus 5 [5]) [µM] | EC50 (Human alphaherpesvirus 2) [µM] | CC50 [6] [µM] | EC50 (Human alphaherpesvirus 1 [7]) [µM] | EC50 (Human betaherpesvirus 5 [8]) [µM] | EC50 (Human alphaherpesvirus 3 [9]) [µM] | CC50 at 72 h [6] [µM] |
| --- | --- | --- | --- | --- | --- | --- | --- | --- | --- | --- | --- |
| CC(=O)N(CCc1cn(C)c2ccccc12)Cc1ccc(-c2ccccc2)cc1 | 100 | > 20 | > 20 |  |  |  |  |  |  |  |  |
| Cn1cc(CCNCCc2ccc(-c3ccccc3)cc2)c2ccccc21 | > 4 | > 4 |  | > 100 | > 4 | > 100 | 20 | > 100 | > 4 |  |  |
| COC(=O)c1ccc(CNCCc2cn(Cc3ccc(-c4ccccc4)cc3)c3ccccc23)cc1 | 20 | > 4 |  | > 100 | > 4 | > 100 | 7.3 | > 100 | > 4 | > 4 |  |
| CCCn1cc(CNCCc2ccc(-c3ccccc3)cc2)c2cc(CNc3ccc(Cl)cc3)ccc21 | 20 | > 4 | > 4 | > 4 |  | > 4 | 9.7 | > 4 | > 4 |  |  |
| O=c1[nH]c(=O)n([C@H]2C[C@H](O)[C@@H](CO)O2)cc1/C=C/Br [BRIVUDINE] | 250 to 300 | 33 to 143 | 0.019 to 0.035 |  |  | 96 |  |  |  |  | 160 to 300 |
| CCCn1cc(CN2CCCCC2)c2cc(NC(=O)c3ccccc3)ccc21 | 100 | > 20 | > 20 | > 100 |  | > 100 | 31 | > 100 | > 20 |  |  |
| CCCn1cc(CN2CCCCC2)c2cc(CNc3ccc(Cl)cc3)ccc21 | 20 | > 4 | > 4 | > 20 |  | > 20 | 15 | > 20 | > 4 |  |  |
| CC(=O)N(CCc1cn(C)c2ccccc12)Cc1ccc2ccccc2c1 | 20 | > 4 | > 4 |  |  |  |  |  |  |  |  |
| CC(=O)N(CCc1cn(C)c2ccccc12)c1ccc2ccccc2c1 | 20 | > 4 | > 4 |  |  |  |  |  |  |  |  |
| Cn1cc(CCN(CCc2ccc(-c3ccccc3)cc2)C(=O)OC(C)(C)C)c2ccccc21 | 20 | > 4 | > 4 |  |  |  |  |  |  |  |  |
| CC(=O)N(CCc1cn(C)c2ccccc12)Cc1cccc2ccccc12 | 100 | > 20 | > 20 |  |  |  |  |  |  |  |  |
| Nc1nc(O)c2ncn(COC(CO)CO)c2n1 [GANCICLOVIR] | > 100 |  |  |  |  |  |  |  |  |  |  |
| Nc1ccn(C[C@@H](CO)OCP(=O)(O)O)c(=O)n1 [CIDOFOVIR] | > 250 |  |  |  |  | 0.7 |  | 0.4 |  |  |  |
| CC(=O)N(CCc1ccc(-c2ccccc2)cc1)CCc1cn(C)c2ccccc12 | 20 to 35 | 1.7 to 3.1 | 2.5 to 3.6 | > 100 |  | > 100 | 31 to 39 | > 100 | > 4 | 2.1 |  |
| CCCn1cc(C(=O)c2ccc(Cl)cc2)c2ccccc21 | > 100 | > 100 | > 100 | > 100 |  | > 100 | > 100 | > 100 | > 100 |  |  |
| Cn1cc(CCN(CCc2ccc(-c3ccccc3)cc2)C(=O)CCN2CCOCC2)c2ccccc21 | 20 | > 4 | > 4 |  |  |  |  |  |  |  |  |
| c1ccc(-c2ccc(Cn3cc(CN4CCCCC4)c4ccccc43)cc2)cc1 | 20 | > 4 | > 4 | > 20 |  | > 20 | 6.9 | > 20 | > 4 |  |  |
| CCCn1cc(CN2CCCCC2)c2ccccc21 | > 100 | > 100 | > 100 | > 100 | > 4 | > 100 | > 100 | > 100 | > 4 |  |  |
| COc1ccc(CNCCc2cn(C)c3ccccc23)cc1 | 100 | > 20 | > 20 | > 20 | > 20 | > 20 | 28 | > 20 | > 20 |  |  |
| Cn1cc(CCN(CCc2ccc(-c3ccccc3)cc2)C(=O)C2CCCCC2)c2ccccc21 | 20 | > 4 | > 4 |  |  |  |  |  |  |  |  |
| CC(=O)N(CCc1cn(C)c2ccccc12)Cc1ccc(Oc2ccccc2)cc1 | 20 | > 4 | > 4 |  |  |  |  |  |  |  |  |
| Cn1cc(CCNCc2ccc(Cl)cc2)c2ccccc21 | 20 | > 4 | > 4 | > 20 | > 20 | > 20 | 22 | > 20 | > 20 |  |  |
| CCCn1cc(CNCCc2ccc(-c3ccccc3)cc2)c2ccccc21 | 4 | > 0.8 | > 0.8 | > 100 |  | > 100 | 1.7 | > 100 | > 0.16 |  |  |
| CC(=O)N(CCc1cn(C)c2ccccc12)c1cccc2ccccc12 | 100 | > 20 | > 20 |  |  |  |  |  |  |  |  |
| Cn1cc(CCN(CCc2ccc(-c3ccccc3)cc2)C(=O)c2ccccc2)c2ccccc21 | > 100 | 20 | 20 |  |  |  |  |  |  |  |  |
| Cn1cc(CCNc2ccc3ccccc3c2)c2ccccc21 | > 100 | > 100 | > 100 | > 100 | 76 | > 100 | 41 | > 100 | 100 |  |  |
| Nc1nc2c(ncn2COCCO)c(=O)[nH]1 [ACYCLOVIR] | 250 to 440 |  |  |  |  |  |  |  |  |  | 191 to 224 |

Reference: ChEMBL document CHEMBL3877247, “Identification of an indol-based derivative as potent and selective varicella zoster virus (VZV) inhibitor” (Eur J Med Chem, 2016)
